Bioassay records: PubChem, The Scripps Research Institute Molecular Screening Center
S1P4 ag: agonists of human S1P4 receptor | activation, % at 4.98 µM | 0.35% of 220,000 active | S1P4-expressing cell line, agonist reporter assay | O95977; in the data active means activation above about 11%;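 further: 0% = DMSO vehicle and 100% = reference agonist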
Target sequence (O95977 whole entry, looked up): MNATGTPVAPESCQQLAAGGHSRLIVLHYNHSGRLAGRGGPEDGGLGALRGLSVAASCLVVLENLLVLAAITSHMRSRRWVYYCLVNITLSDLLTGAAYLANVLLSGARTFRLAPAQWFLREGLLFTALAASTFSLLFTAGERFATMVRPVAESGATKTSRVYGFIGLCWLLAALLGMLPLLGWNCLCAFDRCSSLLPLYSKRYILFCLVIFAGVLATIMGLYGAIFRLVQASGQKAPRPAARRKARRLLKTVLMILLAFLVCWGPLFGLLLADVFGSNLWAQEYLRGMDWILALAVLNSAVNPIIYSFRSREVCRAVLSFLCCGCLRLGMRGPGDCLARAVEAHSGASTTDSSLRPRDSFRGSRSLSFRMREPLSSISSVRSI
NPY Y1 blocker: blocks the human neuropeptide Y Y1 receptor. P25929. HEK293-CNG Y1 cells, membrane potential fluorescence; NPY at EC95, then isoproterenol. inhibition, % at 3.6 µM. 1% of 200,000 active. AID 1040;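 active means inhibition above the campaign mean inhibition of all tested compounds plus 3 SD, cut at about 20% in these data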;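 further: 0% = DMSO wells given NPY plus isoproterenol and 100% = isoproterenol alone without NPY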
Target sequence (P25929 whole entry, looked up): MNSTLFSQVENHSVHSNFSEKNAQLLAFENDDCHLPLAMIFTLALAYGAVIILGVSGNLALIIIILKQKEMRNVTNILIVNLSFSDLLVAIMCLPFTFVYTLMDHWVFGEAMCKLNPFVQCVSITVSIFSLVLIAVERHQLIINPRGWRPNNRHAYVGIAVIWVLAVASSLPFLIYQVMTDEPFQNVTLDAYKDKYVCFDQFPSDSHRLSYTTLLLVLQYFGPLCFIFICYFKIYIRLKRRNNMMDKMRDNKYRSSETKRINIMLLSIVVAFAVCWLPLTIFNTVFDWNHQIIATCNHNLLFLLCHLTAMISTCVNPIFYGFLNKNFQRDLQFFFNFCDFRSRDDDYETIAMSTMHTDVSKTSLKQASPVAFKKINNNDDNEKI
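Test system: HEK293 cells co-expressing NPY Y1 receptor and cyclic-nucleotide gated channel; Also added: NPY (25 nM), isoproterenol (1 µM), Ro 20-1724 (25 µM); Compound dosing: one concentration, 3.6 µM, in 0.4% DMSO; Timing: dye 3 h, compound 60 min room temperature, stimulation 45 min; Technique: Membrane-potential fluorescent dye readout.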
S1P4 antag: human S1P4 receptor antagonism. O95977. S1P4-expressing cells, antagonist mode, reporter read-out. inhibition, % at 4.98 µM. 0.26% of 220,000 active; in the data active means inhibition above about 29%;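 further: 0% = wells stimulated with agonist and 100% = vehicle wells without agonist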
NPY-Y1 PAM-ag: human NPY-Y1 potentiation or agonism, primary screen; P25929; NPY-Y1 expressing cells, potentiator/agonist activation; activation, % at 3.6 µM; 0.37% of 220,000 active; in the data active means activation above about 33%, passing the limit was not always enough;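 further: cells stimulated with NPY at EC10 then isoproterenol at EC100; 0% = low agonist plus stimulus and 100% = saturating agonist plus stimulus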
NPY-Y2 PAM-ag: potentiates or activates human NPY-Y2 receptor | activation, % at 3.6 µM | P49146 | 0.45% of 220,000 active | cells expressing NPY-Y2, potentiator/agonist read-out; in the data active means activation above about 27%;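 further: cells stimulated with NPY near EC25 plus isoproterenol at EC100; 0% = vehicle plus submaximal agonist and 100% = vehicle plus saturating agonist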
NPY-Y2 antag: blocks the human neuropeptide Y Y2 receptor | AID 793 | NPY-Y2 expressing cells, antagonist mode | P49146 | inhibition, % at 2.7 µM | 0.99% of 140,000 active;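 further: 0% = vehicle with agonist challenge and 100% = reference antagonist with challenge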
NPY1 antag ctr: antagonizes human NPY-Y1, counter-screen to NPY-Y2 antagonists | cell-based NPY-Y1 antagonism counterscreen | shares compounds with NPY-Y2 antag | inhibition, % at 3.6 µM | 19% of 710 active | AID 1256; in the data active means inhibition above about 20%;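 further: cells challenged with NPY then isoproterenol with cAMP sensed through a CNG channel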
NPY2 antag conf: confirmation of human neuropeptide Y receptor Y2 antagonists. shares compounds with NPY-Y2 antag. HEK293 NPY-Y2 CNG channel, membrane potential fluorescence. inhibition, % at 2.8 µM. 32% of 710 active. AID 1257;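 active means mean inhibition of triplicate wells above the hit cutoff set in the primary screen, cut at about 17% in these data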;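 further: 0% = DMSO with NPY challenge and 100% = BIIE0246 high control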
NPY1 antag conf: human NPY-Y1 antagonism, confirmation | shares compounds with NPY Y1 blocker | HEK293-CNG NPY-Y1, membrane potential fluorescence, cAMP; NPY challenge against isoproterenol-raised cAMP | inhibition, % at 3.6 µM | 21% of 1,200 active | AID 1254; in the data active means inhibition above about 20%;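 further: 0% = vehicle with agonist plus stimulus and 100% = stimulus alone without agonist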
NPY2 antag ctr: human NPY-Y2 antagonism in NPY-Y1 counter-screen; shares compounds with NPY Y1 blocker; HEK293 NPY-Y2 CNG membrane potential fluorescence; cells given NPY, then isoproterenol; inhibition, % at 3.6 µM; 28% of 1,200 active; AID 1255;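 further: 0% = DMSO with agonist challenge and 100% = reference antagonist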
An asterisk follows results filed as active; . = no result shown; + = active, no number. Hits are enriched below; roughly 2.4% of the tested compounds scored in any of these assays. Unless noted, no stated cut-off is given here; in the data, active means inhibition above about 17%; inactive means the rest.

SMILES | S1P4 ag | NPY Y1 blocker | S1P4 antag | NPY-Y1 PAM-ag | NPY-Y2 PAM-ag | NPY-Y2 antag | others
COP(=O)(CC(=O)O)c1ccccc1 (stereo not drawn) | 2.3 | 1.6 | -8.8 | 25.9 | 6.4 | -0.2
O=C(Nc1cccnc1)c1c(O)c2c(n(Cc3ccccc3)c1=O)CCCC2 | 1.4 | 3.6 | 10.0 | 5.4 | 12.2 | 18.8* | NPY1 antag ctr=1.0;NPY2 antag conf=4.0
COC(=O)C1C=C2c3cccc4[nH]cc(c34)CC2N(C)C1 (stereo not drawn) | 0.3 | . | -2.6 | 3.3 | -35.0 | .
CN1/C(=C\C=C\C2=[N+](C)c3ccc4ccccc4c3C2(C)C)C(C)(C)c2ccccc21 | 3.0 | + | -18.5 | -558.2 | -329.3 | +
O=C(c1cccs1)c1cn(Cc2ccccc2Cl)c2ccccc12 | 0.5 | 15.6 | -12.6 | -31.4 | -11.3 | 19.5* | NPY1 antag ctr=21.1*;NPY2 antag conf=16.1
CCC(=NCCC(c1ccccc1)c1ccccc1)c1c(O)n(C)c(=O)n(C)c1=O | 5.0 | -1.2 | -9.1 | 8.5 | 16.1 | 24.4* | NPY1 antag ctr=16.1;NPY2 antag conf=27.5*
CN1/C(=C\C=Nc2ccccc2)C(C)(C)c2ccccc21 | 1.4 | 3.5 | -1.8 | 14.5 | 8.7 | 3.7
COc1ccc(CCNCc2ccncc2)cc1 | -0.5 | 5.3 | -20.6 | 18.2 | -3.7 | -2.5
CCn1ncc(/C=C2/CC3C4CC=C5CC(O)CCC5(C)C4CCC3(C)C2=O)c1C (stereo not drawn) | 0.6 | -1.3 | -0.8 | -16.9 | 7.6 | 1.1
CCCCSP1(=S)NCCCN1 | -1.0 | -3.6 | -20.1 | -1.8 | 6.0 | 0.7
CCCC/C(C)=C/[C@@H](NP(=O)(c1ccccc1)c1ccccc1)c1ccccc1 | 0.0 | 14.2 | 10.6 | -31.1 | -8.1 | 27.0* | NPY1 antag ctr=22.7*;NPY2 antag conf=20.2*
CN1C[C@H](CNC(=O)OCc2ccccc2)C[C@@H]2c3cccc4c3c(cn4C)C[C@H]21 | 1.0 | 14.9 | -20.9 | -32.4 | -5.2 | 18.1* | NPY1 antag ctr=7.3;NPY2 antag conf=14.3
O=C(CNC(=O)c1cccc(Cl)c1)Nc1ccc(Br)cc1C(=O)c1ccccc1 | -0.7 | 18.4 | -5.2 | -37.7 | -2.7 | 22.5* | NPY1 antag ctr=12.2;NPY2 antag conf=12.7
COc1ccc(C2NCc3ccc4c(c3-n3cccc32)OCO4)cc1O (stereo not drawn) | -1.1 | 17.9 | 14.2 | -34.5 | -26.8 | 18.7* | NPY1 antag ctr=20.9*;NPY2 antag conf=37.1*
COc1ccc(-n2c(O)c(C(C)=NCC3CCCO3)c(=O)[nH]c2=O)cc1 (stereo not drawn) | -1.1 | . | 3.1 | -7.3 | -10.9 | .
COc1ccccc1CCNC1CCC(C(C)(C)C)CC1 (stereo not drawn) | -0.5 | 29.0* | 20.1 | -56.3 | 10.9 | 30.4*
O=C(Nc1ccc(F)cc1)c1c(O)c2c(n(Cc3ccccc3)c1=O)CCCC2 | 1.3 | -3.5 | -0.8 | -1.3 | 2.5 | 2.1
O=C1NC(=O)C(CCc2ccncc2)(Cc2ccc([N+](=O)[O-])cc2)C(=O)N1 | 1.2 | -1.6 | -9.5 | 12.9 | -2.8 | 1.9
O=P(NC(c1ccccc1)c1ccccc1)(Oc1ccccc1)Oc1ccccc1 | -0.7 | 21.2* | -20.8 | -14.7 | -17.9 | 37.6*
Cn1c(O)c(C(=O)c2ccccc2)c(=O)n(C)c1=O | -1.8 | -0.8 | -2.9 | 3.8 | -10.4 | -0.3
CCCCn1c(O)c(/C=C/C=Nc2ccccc2)c(=O)[nH]c1=O | 1.6 | 5.4 | -1.5 | 0.8 | -12.4 | -1.1
COc1ccc(-n2c(Cc3cccc([N+](=O)[O-])c3)nc3ccccc3c2=O)cc1 | -2.4 | 2.8 | 2.7 | -4.9 | 18.1 | -0.1
Cc1cccc(OP(=O)(NCc2ccccc2)Oc2cccc(C)c2)c1 | -0.1 | 7.2 | -11.4 | -20.9 | -9.0 | 19.1* | NPY1 antag ctr=17.6;NPY2 antag conf=6.2
CC(C)[C@]12O[C@H]1[C@@H]1O[C@]13[C@]1(O[C@H]1C[C@H]1C4=C(CC[C@@]13C)C(=O)OC4)[C@@H]2O | -0.8 | -0.5 | 107.1* | 37.4 | 10.7 | .
CCCCCSc1cc(OC)c(CCN)cc1OC | -2.2 | -4.4 | 3.9 | 53.0* | 26.8 | 3.3
SMILES | S1P4 ag | NPY Y1 blocker | S1P4 antag | NPY-Y1 PAM-ag | NPY-Y2 PAM-ag | NPY-Y2 antag | others
Cc1nc2c(=O)n(C)c(=O)nc-2n(C)n1 | 1.9 | 3.9 | 97.0* | -72.8 | -36.4 | 3.7
CCc1nc(N2CCNCC2)c(C#N)c2c1CSC(C)(C)C2 | -1.7 | -11.6 | 4.6 | 92.2* | 89.3* | 3.2
COc1ccccc1CCNC1CCCC(C)C1 (stereo not drawn) | -0.8 | 5.0 | -18.4 | 16.2 | 18.1 | 1.6
CCCCCP(=O)(O)c1ccccc1 | -0.6 | -1.1 | -3.2 | -20.6 | -0.5 | -3.3
Nc1ccccc1C(=O)OC1CSC1 | -0.1 | 6.9 | -7.8 | -7.2 | 7.8 | 1.1
Clc1ccc(COC(Cn2ccnc2)c2ccc(Cl)cc2Cl)cc1 (stereo not drawn) | 0.6 | 15.0 | -31.2 | -46.9 | -0.1 | 21.7* | NPY1 antag ctr=19.2;NPY2 antag conf=18.1*
Cc1nn(C)c(C)c1/C=C1/CC2C3CC=C4CC(O)CCC4(C)C3CCC2(C)C1=O (stereo not drawn) | -2.6 | 26.4* | -1.1 | -44.8 | -20.4 | 46.6*
COC(=O)[C@@H]1C[C@@]1(C)[C@@H](NP(=O)(c1ccccc1)c1ccccc1)c1ccccc1 | 0.4 | 30.5* | 10.5 | -14.0 | -0.2 | 16.6 | NPY1 antag conf=18.3;NPY2 antag ctr=9.6
N#Cc1ccccc1Cn1cc(C(=O)c2cccs2)c2ccccc21 | -0.1 | 5.5 | 13.7 | -29.9 | 9.1 | 7.0
CCCCOC(=O)C1=C(N)OC2=C(C(=O)CCC2)[C@]12C(=O)N(C)c1ccccc12 | 0.4 | 4.6 | -13.8 | 10.4 | 20.2 | 1.2
CCCCCCOc1ccc(CN2CCN(CCO)CC2)cc1 | -0.6 | 10.0 | 7.4 | -22.2 | -14.0 | 8.1
C[N+]12CCC(CC1)C(C(O)(c1ccccc1)c1cccs1)C2 (stereo not drawn) | -4.4 | -4.1 | -6.3 | 2.9 | -12.6 | 2.7
COc1ccc(Cc2nccc3cc(OC)c(OC)cc23)cc1OC | 2.7 | 22.2* | -17.8 | -53.9 | -20.0 | 20.1*
CCN(CC)C(=O)N[C@H]1C[C@@H]2c3cccc4[nH]cc(c34)C[C@H]2N(C)C1 | 1.5 | -11.3 | -20.7 | 83.6* | 72.3* | 0.0
CCn1nc(-c2ccccc2)nc2c(=O)n(C)c(=O)nc1-2 | 1.9 | 2.0 | 10.7 | -15.7 | -4.6 | 4.3
